Consider 17 compounds from ChEMBL document CHEMBL1136954, “Toward the back-up of boceprevir (SCH 503034): discovery of new extended P4-capped ketoamide inhibitors of hepatitis C virus NS3 serine protease with improved potency and pharmacokinetic profiles” (J Med Chem, 2009).

A value given as a limit tells only on which side of the number the result lay.

Series [1] is described as follows: Cytotoxicity against human hepatocytes assessed as effect on GAPDH RNA level […]. The format is cell-based, Hepatocyte. The gist of the method:
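Counter-screen for cellular toxicity measuring GAPDH; CC50 reported.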
Background: Tetrazolium assays rely on reduction of a dye to a coloured formazan, in cell work by metabolically active cells.

The nature of series [2]: Drug level in rat liver at 10 mg/kg, po after 6 hrs. Type of series: ADME, organism-based. On the set-up: dose 10 mg/kg, route oral. Conditions: read-out: Drug uptake. The method in brief:
(§1)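 Rapid rat oral screen, 2 animals, PO vehicle 40% HPBCD; compound concentration measured in liver at 6 h, or at 8 h where footnoted; plasma AUC taken over 0-6 h.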

Series [3] can be described thus: AUC (0 to 6 hrs) in rat at 10 mg/kg, po. Type of series: ADME, organism-based. On the set-up: time < 6 hr, dose 10 mg/kg, route oral. The settings on record: plasma.
Series [4] in a line: Inhibition of HCV NS4A-tethered single chain NS3 serine protease by spectrophotometric assay. On the set-up: species or system Hepacivirus hominis. The gist of the method: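 Continuous assay with NS4A-tethered single-chain NS3 serine protease; potency given as Ki*.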
Another series concerns Hepatitis C virus. Description: Antiviral activity against Hepatitis C virus genotype 1 infected in human hepatocytes by replicon assay. Type of series: functional, Hepacivirus hominis. Conditions: genotype 1, Hepatocyte. The method in brief: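 HCV genotype 1 replicon cell assay; EC90 reported, within 3-fold at 95% confidence for a single assay and within 2-fold for multiple assays.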
On the technique in general: In antiviral work, replicon cells carry a viral genome segment that copies itself.

Series [5] can be described thus: Drug level in rat liver at 10 mg/kg, po after 8 hrs. Type of series: ADME, organism-based. On the set-up: dose 10 mg/kg, route oral. Conditions: read-out: Drug uptake. The gist of the method: as §1

Usually CC50 stands for the concentration giving 50% cytotoxicity. One may read the AUC(0-t) as the area under the concentration-time curve up to a stated or last time point. For orientation: Ki means the equilibrium dissociation constant of an inhibitor or competing ligand from its target. Usually EC90 stands for the concentration needed for an effect of 90%. For the compound `C#CCCC(NC(=O)[C@@H]1[C@@H]2[C@H](CN1C(=O)[C@@H](NC(=O)N[C@H](C(=O)C1CC1)C(C)C)C(C)(C)C)C2(C)C)C(=O)C(=O)NC1CC1` (mixture of isomers), the CC50 in series [1] is greater than 5000 nM. Besides, the concentration at 6 h in series [2] was determined as 900 nM. The compound further displayed an AUC(0-t) at 6 h in series [3] of 4.8 µM·h. This compound came in with a Ki in series [4] of 8 nM. Further, in the series with Hepatitis C virus, the 90% effect level (EC90) was put at 70 nM.
Turning to `C=CCNC(=O)C(=O)C(CCC)NC(=O)[C@@H]1[C@@H]2[C@H](CN1C(=O)[C@@H](NC(=O)N[C@H](C(=O)C1CC1)C1CCCCC1)C(C)(C)C)C2(C)C` (mixture of isomers), the CC50 in series [1] is greater than 5000 nM. In addition, the area under the curve AUC(0-t) at 6 h in series [3] amounted to 55 µM·h. In series [4], this compound had a Ki of 10 nM. Besides, the EC90 with Hepatitis C virus came to 500 nM.
In the same order, the values of `C=CCNC(=O)C(=O)C(CCC)NC(=O)[C@@H]1[C@@H]2[C@H](CN1C(=O)[C@@H](NC(=O)N[C@H](C(=O)C1CC1)C(C)C)C(C)(C)C)C2(C)C` (mixture of isomers) are greater than 5000 nM, 26 µM·h, 25 nM and 600 nM.
On to `C#CCCC(NC(=O)[C@@H]1[C@@H]2[C@H](CN1C(=O)[C@@H](NC(=O)N[C@H](C(=O)C1CC1)C1CCCCC1)C(C)(C)C)C2(C)C)C(=O)C(=O)NCC=C` (mixture of isomers), for which the CC50 in series [1] is greater than 5000 nM. Besides, in series [2], the concentration at 6 h came out at 8500 nM. In series [3], this compound showed an AUC(0-t) at 6 h of 24 µM·h. In series [4], this compound yielded a Ki of 9 nM. The EC90 in the series on Hepatitis C virus stood at 250 nM.
Take `CC(C)(C)NC(=O)N[C@H](C(=O)N1C[C@H]2[C@@H]([C@H]1C(=O)NC(CC1CCC1)C(=O)C(N)=O)C2(C)C)C(C)(C)C` (stereo partly drawn) [BOCEPREVIR]: in series [1], the CC50 is greater than 5000 nM. This compound also gave an AUC(0-t) at 6 h in series [3] of 0.14 µM·h. Also, in series [5], the concentration at 8 h was found to be 300 nM. The same compound gave an inhibitory constant (Ki) in series [4] of 14 nM. The EC90 with Hepatitis C virus was found to be 350 nM.
With `CC(C)[C@H](NC(=O)N[C@H](C(=O)N1C[C@H]2[C@@H]([C@H]1C(=O)NC(CC1CC1)C(=O)C(N)=O)C2(C)C)C(C)(C)C)C(=O)C1CC1` (mixture of isomers), in series [1], the CC50 was greater than 5000 nM. The compound further came in with an AUC(0-t) at 6 h in series [3] of 0.12 µM·h. Moreover, affinity in series [4] was put at a Ki of 7 nM. In addition, the EC90 in the series on Hepatitis C virus came out at 100 nM.
In the same order, the values of `CC(C)[C@H](NC(=O)N[C@H](C(=O)N1C[C@H]2[C@@H]([C@H]1C(=O)NC(CC1CC1)C(=O)C(N)=O)C2(C)C)C(C)(C)C)C(=O)c1ccccn1` (mixture of isomers) are greater than 5000 nM, 0.42 µM·h, 8 nM and 200 nM.
For the compound `CC(C)[C@H](NC(=O)N[C@H](C(=O)N1C[C@H]2[C@@H]([C@H]1C(=O)NC(CC1CC1)C(=O)C(N)=O)C2(C)C)C(C)(C)C)C(=O)OCc1ccccc1` (mixture of isomers), the CC50 in series [1] is greater than 5000 nM. For the same compound, the Ki in series [4] turned out to be 13 nM. Also, the 90% effect level in the series with Hepatitis C virus (EC90) was put at 35 nM.
With `CC1(NC(=O)N[C@H](C(=O)N2C[C@H]3[C@@H]([C@H]2C(=O)NC(CC2CC2)C(=O)C(N)=O)C3(C)C)C(C)(C)C)CCCCC1` (mixture of isomers), the CC50 in series [1] is greater than 5000 nM. The affinity in series [4], expressed as Ki, was 9 nM. Further, in the series on Hepatitis C virus, the 90% effect level (EC90) was put at 200 nM.
In the same order, the values of `CC(C)(C)[C@H](NC(=O)NC1(COC(=O)c2ccccc2)CCCCC1)C(=O)N1C[C@H]2[C@@H]([C@H]1C(=O)NC(CC1CC1)C(=O)C(N)=O)C2(C)C` (mixture of isomers) are greater than 5000 nM, 120 nM and 1000 nM.
On to `CC(C)(C)[C@H](NC(=O)NC1(C(=O)OCC2CC2)CCCCC1)C(=O)N1C[C@H]2[C@@H]([C@H]1C(=O)NC(CC1CC1)C(=O)C(N)=O)C2(C)C` (mixture of isomers), for which the CC50 in series [1] was greater than 5000 nM. In addition, in series [4], the Ki worked out at 39 nM. For the same compound, the EC90 in the series with Hepatitis C virus was found to be 60 nM.
Regarding `CC(C)(C)[C@H](NC(=O)N[C@H](C(=O)c1ccccn1)C1CCCCC1)C(=O)N1C[C@H]2[C@@H]([C@H]1C(=O)NC(CC1CC1)C(=O)C(N)=O)C2(C)C` (mixture of isomers), the CC50 in series [1] was greater than 5000 nM. Further, the concentration at 6 h in series [2] worked out at 800 nM. The AUC(0-t) at 6 h in series [3] worked out at 1.4 µM·h. For the same compound, the Ki in series [4] was 7 nM. In the series on Hepatitis C virus, this compound came in with an EC90 of 90 nM.
Turning to `CC(C)C(=O)[C@@H](NC(=O)N[C@H](C(=O)N1C[C@H]2[C@@H]([C@H]1C(=O)NC(CC1CC1)C(=O)C(N)=O)C2(C)C)C(C)(C)C)C(C)C` (mixture of isomers), in series [1], the CC50 was greater than 5000 nM. Further, the Ki in series [4] came to 12 nM. In the series with Hepatitis C virus, this compound had an EC90 of 150 nM.
For `CC(C)(C)[C@H](NC(=O)N[C@H](C(=O)C1CC1)C1CCCCC1)C(=O)N1C[C@H]2[C@@H]([C@H]1C(=O)NC(CC1CC1)C(=O)C(N)=O)C2(C)C` (mixture of isomers), the CC50 in series [1] is greater than 5000 nM. Also, in series [2], the concentration at 6 h was found to be 2700 nM. The compound further showed an AUC(0-t) at 6 h in series [3] of 1.4 µM·h. In addition, in series [4], affinity was put at a Ki of 8 nM. This compound also returned an EC90 in the series on Hepatitis C virus of 100 nM.
Consider `C#CCCC(NC(=O)[C@@H]1[C@@H]2[C@H](CN1C(=O)[C@@H](NC(=O)N[C@H](C(=O)C1CC1)C1CCCCC1)C(C)(C)C)C2(C)C)C(=O)C(=O)NC1CC1` (mixture of isomers), for which, in series [1], the CC50 was greater than 5000 nM. Moreover, in series [2], the concentration at 6 h was found to be 2900 nM. In series [3], this compound yielded an exposure AUC(0-t) at 6 h of 11 µM·h. The Ki in series [4] came to 4 nM. Further, in the series on Hepatitis C virus, it took 55 nM to reach the 90% level (EC90).
For `CC(C)[C@H](NC(=O)N[C@H](C(=O)N1C[C@H]2[C@@H]([C@H]1C(=O)NC(CC1CC1)C(=O)C(N)=O)C2(C)C)C(C)(C)C)c1nnn[nH]1` (mixture of isomers), the CC50 in series [1] is greater than 5000 nM. Also, the Ki in series [4] was found to be 10 nM. The compound also gave an EC90 with Hepatitis C virus of 1000 nM.
Regarding `CC(C)[C@H](NC(=O)N[C@H](C(=O)N1C[C@H]2[C@@H]([C@H]1C(=O)NC(CC1CC1)C(=O)C(N)=O)C2(C)C)C(C)(C)C)C(=O)c1nccs1` (mixture of isomers), in series [1], the CC50 is greater than 5000 nM. The compound also returned an AUC(0-t) at 6 h in series [3] of 0.15 µM·h. Further, the Ki in series [4] was determined as 9 nM. In the series on Hepatitis C virus, this compound yielded an EC90 of 90 nM.
